Reference: ChEMBL document CHEMBL3745600, “2-Amino-thiophene derivatives present antileishmanial activity mediated by apoptosis and immunomodulation in vitro” (Eur J Med Chem, 2015)

How the values were obtained:
[1] = Selectivity index, ratio of HC50 for human RBC to IC50 for axenic amastigotes of Leishmania amazonensis IFLA/BR/67/PH8
Summary of the method: (§1)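 Promastigote values came from haemocytometer counts after 72 h at 25°C. Axenic amastigote values came from MTT readings after 24 h at 32°C, using amastigotes differentiated at pH 4.6. All 50% values were obtained by probit regression.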

[2] = Toxicity in human RBC assessed as induction of hemolytic activity after 1 hr by spectrometer analysis; assay type: cell-based, Erythrocyte; conditions: red blood cells (RBC)
Summary of the method: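 A 5% suspension of human erythrocytes in PBS was mixed 4:1 with serial compound dilutions and incubated 1 h at 37°C. The reaction was stopped with PBS (pH 7.2) and spun 10 min at 1000 x g, and supernatant absorbance was read at 540 nm. Haemolysis was expressed relative to a drug-free blank and to water-induced total lysis. HC50 was obtained by probit regression.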

Leishmania amazonensis [3] = test: Antileishmanial activity against axenic amastigotes of Leishmania amazonensis IFLA/BR/67/PH8 after 24 hrs by MTT assay; conditions: IFLA/BR/67/PH8, 24 h
[4] = Selectivity index, ratio of HC50 for human RBC to IC50 for promastigotes of Leishmania amazonensis IFLA/BR/67/PH8; summary of the method: as §1
Leishmania amazonensis [5] = test: Antileishmanial activity against promastigotes of Leishmania amazonensis IFLA/BR/67/PH8 after 72 hrs by Neubauer haemocytometer counting; conditions: IFLA/BR/67/PH8, 72 h
[6] = Cytotoxicity against Swiss mouse peritoneal macrophages after 24 hrs by MTT assay; assay type: cell-based, Peritoneal macrophage cell
Summary of the method: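 Macrophages were collected from Swiss mice 5 days after thioglycollate (3%) elicitation. About 1 x 10^6 cells per well were incubated in RPMI 1640 with 10% heat-inactivated FBS and compound for 24 h at 37°C, 5% CO₂. MTT was added for 4 h, followed by 10% SDS, and absorbance was read at 540 nm. CC50 was obtained by probit regression.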

[7] = Selectivity index, ratio of CC50 for Swiss mouse peritoneal macrophages to EC50 for axenic amastigotes of Leishmania amazonensis IFLA/BR/67/PH8; summary of the method: as §1
[8] = Selectivity index, ratio of CC50 for Swiss mouse peritoneal macrophages to IC50 for promastigotes of Leishmania amazonensis IFLA/BR/67/PH8; assay type: functional; summary of the method: as §1

| IC50 (Leishmania amazonensis [5]) [µM] | Compound | Selectivity Index [1] | HC50 at 1 h [2] [µM] | EC50 (Leishmania amazonensis [3]) [µM] | Selectivity Index [4] | CC50 at 24 h [6] [µM] | Ratio CC50/EC50 [7] | Ratio CC50/IC50 [8] |
| --- | --- | --- | --- | --- | --- | --- | --- | --- |
| 61.5 | N#Cc1c(/N=C/c2ccccc2)sc2c1CCCC2 | 5.4 | 682 | 124 | 11.1 | 141 | 1.13 | 2.29 |
| 139 | N#Cc1c(/N=C/c2cccs2)sc2c1CCC2 | > 3.79 | > 800 | 211 | > 5.73 | 540 | 2.56 | 3.87 |
| 189 | N#Cc1c(/N=C/c2cccs2)sc2c1CCCCC2 | > 4.16 | > 800 | 192 | > 4.22 | 722 | 3.75 | 3.81 |
| 49.1 | N#Cc1c(/N=C/c2ccc3ncccc3c2)sc2c1CCC2 | 6 | 625 | 103 | 12.7 | 196 | 1.9 | 3.99 |
| 88 | COc1ccc(Br)c(/C=N/c2sc3c(c2C#N)CCCC3)c1 | > 4.78 | > 800 | 167 | > 9.1 | 211 | 1.26 | 2.4 |
| 187 | N#Cc1c(/N=C/c2ccc([N+](=O)[O-])cc2)sc2c1CCCC2 | > 3.76 | > 800 | 213 | > 4.27 | 229 | 1.07 | 1.22 |
| 165 | N#Cc1c(/N=C/c2ccc3ncccc3c2)sc2c1CCCCC2 | 5.41 | 716 | 132 | 4.35 | 438 | 3.31 | 2.66 |
